Results as given in ChEMBL document CHEMBL1137418, “Neurosteroid analogues. 11. Alternative ring system scaffolds: gamma-aminobutyric acid receptor modulation and anesthetic actions of benz[f]indenes” (J Med Chem, 2006).
Calls of active or inactive are those of the source. No cut-off for these calls is given here.

Experiments:
[1] = biological target: GABA-A receptor; anion channel; assay: Displacement of [35S]TBPS from GABA-A receptor in rat brain membrane; format: cell membranes
In short: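 Rat brain membranes were used to measure noncompetitive displacement of [35S]-TBPS from the picrotoxin site of GABAA receptors. Hill slopes were also derived. Results come from duplicate experiments run in triplicate, with error as SEM.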

[2] = biological target: T1, GABA-A receptor; alpha-1/beta-2/gamma-2 (Rattus norvegicus) (UniProt P18508+P62813+P63138); assay: Activity at rat GABA-Aalpha1 receptor plus beta-2-gamma-2L expressed in Xenopus laevis oocyte assessed as ratio of GABA-mediated current in presence to absence of compound at 0.1 uM; format: functional
[3] = biological target: T1, GABA-A receptor; alpha-1/beta-2/gamma-2 (Rattus norvegicus); assay: Activity at rat GABA-Aalpha1 receptor plus beta2gamma2L expressed in Xenopus laevis oocyte assessed as ratio of GABA-mediated current in presence to absence of compound at 1 uM; format: functional
[4] = biological target: T1, GABA-A receptor; alpha-1/beta-2/gamma-2 (Rattus norvegicus); assay: Activity at rat GABA-Aalpha1 receptor plus beta-2-gamma-2L expressed in Xenopus laevis oocyte assessed as ratio of GABA-mediated current in presence to absence of compound at 10 uM; format: functional
Xenopus laevis [5] = species: Xenopus laevis; assay: Loss of righting reflex in Xenopus laevis tadpole; format: functional
In short: (§1)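 Xenopus tadpoles were scored for loss of righting response and, separately, loss of swimming response. N = 10 animals were tested at each of five or more concentrations, and error is given as SEM.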

Xenopus laevis [6] = species: Xenopus laevis; assay: Loss of swimming reflex in Xenopus laevis tadpole; format: functional; in short: as §1
[7] = biological target: T1, GABA-A receptor; alpha-1/beta-2/gamma-2 (Rattus norvegicus); assay: Activity at rat GABA-Aalpha1 receptor plus beta-2-gamma-2L expressed in Xenopus laevis oocyte assessed as ratio of current evoked by compound alone in absence of GABA to current evoked by 2 uM GABA at 10 uM
Xenopus laevis [8] = species: Xenopus laevis; assay: Loss of swimming reflex in Xenopus laevis tadpole at 10 uM; format: functional, organism-based
Xenopus laevis [9] = species: Xenopus laevis; assay: Loss of righting reflex in Xenopus laevis tadpole at 10 uM; format: functional, organism-based

SMILES | IC50 [1] [µM] | Ratio [2] | Ratio [3] | Ratio [4] | ED50 (Xenopus laevis [5]) [µM] | ED50 (Xenopus laevis [6]) [µM] | Ratio [7] | Activity (Xenopus laevis [8]) | Activity (Xenopus laevis [9])
C[C@]12CC[C@@H](O)C[C@H]1CC[C@@H]1[C@@H]2CC[C@]2(C)[C@@H](C#N)CC[C@@H]12 | 0.072 | 2.02 | 10.4 | 20.6 | 0.08 | 0.36 | 0.09 |  | 
CC(=O)[C@H]1CC[C@H]2[C@@H]3CC[C@@H](CCO)C[C@H]3CC[C@]12C | 1.17 | 0.91 | 0.96 | 3.63 | 1.09 | 3.15 | 0.14 |  | 
C[C@]12CC[C@@H]3C[C@H](CCO)CC[C@H]3[C@@H]1CCC2=O | 4.17 | 0.99 | 1.03 | 1.05 | 16.4 |  | 0.03 | inactive | 
C[C@]12CC[C@@H]3C[C@@H](CCO)CC[C@H]3[C@@H]1CC[C@@H]2C#N | 0.13 | 1.45 | 3.65 | 7.42 | 0.14 | 1.73 | 0.01 |  | 
C[C@]12CC[C@@H]3C[C@@H](CCO)CC[C@H]3[C@@H]1CCC2=O | 5.42 | 0.95 | 1.22 | 2.11 | 8.1 |  | -0.16 | inactive | 
C[C@]12CC[C@@H]3C[C@H](CCO)CC[C@H]3[C@@H]1CC[C@@H]2C#N | 0.58 | 1.29 | 2.33 | 12.2 | 0.79 | 5.5 | 0.54 |  | 
CC(=O)[C@H]1CC[C@H]2[C@@H]3CC[C@H](CCO)C[C@H]3CC[C@]12C | 0.13 | 1.27 | 3.79 | 9.35 | 1.04 | 2.84 | 0.13 |  | 
C[C@]12CC[C@@H](O)C[C@@H]1CC[C@@H]1[C@@H]2CC[C@]2(C)[C@@H](C#N)CC[C@@H]12 | 0.05 | 1.44 | 5.65 | 8.28 | 0.07 | 0.71 | 0.66 |  | 
CC(=O)[C@H]1CC[C@H]2CC3C[C@H](CCO)CC[C@@H]3C[C@@]21C (single isomer, unassigned) |  |  |  |  | >10 |  |  | inactive | 
CC(=O)[C@H]1CC[C@H]2CC3C[C@@H](CCO)CC[C@@H]3C[C@@]21C (single isomer, unassigned) | 2.05 |  |  |  | 6.63 | 17.3 |  |  | 
C[C@]12C[C@H]3CC[C@H](CCO)CC3C[C@@H]1CCC2=O (single isomer, unassigned; 1a) [listing 1 of 2 here] | 5.01 |  |  |  | 4.01 |  |  |  | 
C[C@]12C[C@H]3CC[C@H](CCO)CC3C[C@@H]1CCC2=O (single isomer, unassigned; 1a) [listing 2 of 2 here] |  | 1 | 1 | 2.42 |  |  | -0.02 | inactive | 
C[C@]12C[C@H]3CC[C@@H](CCO)CC3C[C@@H]1CCC2=O (single isomer, unassigned; 1b) [listing 1 of 2 here] | 3.92 |  |  |  |  |  |  |  | 
C[C@]12C[C@H]3CC[C@@H](CCO)CC3C[C@@H]1CCC2=O (single isomer, unassigned; 1b) [listing 2 of 2 here] |  | 0.9 | 1.08 | 3.54 |  |  | -0.02 | inactive | inactive
C[C@]12C[C@H]3CC[C@@H](CCO)CC3C[C@@H]1CCC2=O (single isomer, unassigned; 1c) [listing 1 of 2 here] | > 30 |  |  |  |  |  |  |  | 
C[C@]12C[C@H]3CC[C@@H](CCO)CC3C[C@@H]1CCC2=O (single isomer, unassigned; 1c) [listing 2 of 2 here] |  | 0.93 | 0.9 | 1.02 |  |  | -0.01 | inactive | inactive
C[C@]12C[C@H]3CC[C@H](CCO)CC3C[C@@H]1CCC2=O (single isomer, unassigned; 1d) [listing 1 of 2 here] | > 10 |  |  |  | 10 |  |  |  | 
C[C@]12C[C@H]3CC[C@H](CCO)CC3C[C@@H]1CCC2=O (single isomer, unassigned; 1d) [listing 2 of 2 here] |  | 1.02 | 1.04 | 1.21 |  |  | -0.05 | inactive | 
C[C@]12C[C@H]3CC[C@H](CCO)CC3C[C@@H]1CC[C@@H]2C#N (single isomer, unassigned; 2a) [listing 1 of 2 here] | 1.22 |  |  |  | 4.78 | 17.3 |  |  | 
C[C@]12C[C@H]3CC[C@H](CCO)CC3C[C@@H]1CC[C@@H]2C#N (single isomer, unassigned; 2a) [listing 2 of 2 here] |  | 1.02 | 1.29 | 3.9 |  |  | 0 |  | 
C[C@]12C[C@H]3CC[C@@H](CCO)CC3C[C@@H]1CC[C@@H]2C#N (single isomer, unassigned; 2b) [listing 1 of 2 here] | 0.52 |  |  |  | 2.88 | 5.48 |  |  | 
C[C@]12C[C@H]3CC[C@@H](CCO)CC3C[C@@H]1CC[C@@H]2C#N (single isomer, unassigned; 2b) [listing 2 of 2 here] |  | 1.02 | 2.11 | 7.21 |  |  | 0.01 |  | 
C[C@]12C[C@H]3CC[C@@H](CCO)CC3C[C@@H]1CC[C@@H]2C#N (single isomer, unassigned; 2c) [listing 1 of 2 here] | 1.98 |  |  |  | 3 |  |  |  | 
C[C@]12C[C@H]3CC[C@@H](CCO)CC3C[C@@H]1CC[C@@H]2C#N (single isomer, unassigned; 2c) [listing 2 of 2 here] |  | 1.01 | 1.14 | 3.23 |  |  | -0.01 | inactive | 
C[C@]12C[C@H]3CC[C@H](CCO)CC3C[C@@H]1CC[C@@H]2C#N (single isomer, unassigned; 2d) [listing 1 of 2 here] | 1.9 |  |  |  | 5.12 | 17.3 |  |  | 
C[C@]12C[C@H]3CC[C@H](CCO)CC3C[C@@H]1CC[C@@H]2C#N (single isomer, unassigned; 2d) [listing 2 of 2 here] |  | 0.98 | 1.03 | 2.17 |  |  | 0.01 |  | 
C[C@]12CC[C@@H](O)C[C@@H]1CC[C@@H]1[C@@H]2CC[C@]2(C)C(=O)CC[C@@H]12 [ANDROSTERONE] | 0.41 | 0.97 | 1.41 | 5.44 | 3.38 |  | 0.02 | inactive | 
CC(=O)[C@H]1CC[C@H]2[C@@H]3CC[C@H]4C[C@H](O)CC[C@]4(C)[C@H]3CC[C@]12C [BREXANOLONE] |  | 1.26 | 3.89 | 9.65 | 0.42 | 5.5 | 0.37 |  | 
CC(=O)[C@H]1CC[C@H]2[C@@H]3CC[C@@H]4C[C@H](O)CC[C@]4(C)[C@H]3CC[C@]12C [ELTANOLONE] |  | 1.2 | 2.82 | 9.77 | 0.06 | 0.3 | 0.06 |  | 
C[C@]12CC[C@@H](O)C[C@H]1CC[C@@H]1[C@@H]2CC[C@]2(C)C(=O)CC[C@@H]12 [ETIOCHOLANOLONE] | 4.14 | 0.89 | 0.87 | 1.39 | >10 |  | 0 | inactive | 
